Measured values reported in ChEMBL document CHEMBL4007452, “Discovery of an Orally Selective Inhibitor of Signal Transducer and Activator of Transcription 3 Using Advanced Multiple Ligand Simultaneous Docking” (J Med Chem, 2017).
The source made the active and inactive calls. The rule behind the calls is not given here.

Assays:
MDA-MB-231 [1] = test: Antiproliferative activity against human MDA-MB-231 cells after 24 hrs by MTT assay; assay type: functional, cell-based; details: MDA-MB-231, 24 h
Outline: (§1)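 Cells were seeded at 3000 per well and incubated 24 h at 37 °C. Compounds were added in triplicate with 10% FBS: 0.1-10 or 0.1-20 µM for cancer lines, 3.125-400 µM for MCF-10A. Viability was read by MTT absorbance at 595 nm, with IC50 fitted from the curves. DMSO stocks were 20 mM.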

U2OS = test: Antiproliferative activity against human U2OS cells after 24 hrs by MTT assay; assay type: functional, cell-based; outline: as §1
[2] = target: T1, Signal transducer and activator of transcription 1-alpha/beta (Homo sapiens) (UniProt P42224); test: Inhibition of STAT1 in human MDA-MB-231 cells assessed as reduction in IFN-gamma-induced STAT1-STAT1 DNA binding activity at 2.5 to 10 uM preincubated for 2 hrs followed by IFN-gamma stimulation measured after 30 mins by EMSA; assay type: cell-based
T1 sequence (whole entry): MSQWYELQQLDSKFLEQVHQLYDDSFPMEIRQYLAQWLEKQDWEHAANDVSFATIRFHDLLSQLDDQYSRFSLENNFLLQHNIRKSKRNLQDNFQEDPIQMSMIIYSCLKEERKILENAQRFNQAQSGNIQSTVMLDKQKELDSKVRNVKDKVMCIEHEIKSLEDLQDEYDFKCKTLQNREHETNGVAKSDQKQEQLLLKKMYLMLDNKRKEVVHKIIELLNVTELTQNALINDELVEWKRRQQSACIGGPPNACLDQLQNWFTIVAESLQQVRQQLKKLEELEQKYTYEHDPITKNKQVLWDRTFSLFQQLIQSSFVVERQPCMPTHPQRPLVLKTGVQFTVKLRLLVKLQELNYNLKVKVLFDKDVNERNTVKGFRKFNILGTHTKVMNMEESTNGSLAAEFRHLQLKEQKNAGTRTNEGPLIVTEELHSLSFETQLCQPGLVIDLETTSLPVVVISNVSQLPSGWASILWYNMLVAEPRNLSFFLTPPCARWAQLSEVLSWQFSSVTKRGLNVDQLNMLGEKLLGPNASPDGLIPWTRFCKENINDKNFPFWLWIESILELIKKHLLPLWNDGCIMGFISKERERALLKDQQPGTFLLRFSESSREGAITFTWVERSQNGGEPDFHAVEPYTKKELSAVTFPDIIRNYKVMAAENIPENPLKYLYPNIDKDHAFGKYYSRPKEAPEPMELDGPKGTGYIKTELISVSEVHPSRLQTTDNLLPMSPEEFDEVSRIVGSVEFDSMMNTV
Outline: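 Serum-starved MDA-MB-231 cells were preincubated with compound, stimulated with IFN-γ 50 ng/mL, and then nuclear extracts were taken for EMSA with biotin-labeled probe.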

[3] = target: T1, Signal transducer and activator of transcription 1-alpha/beta (Homo sapiens); test: Inhibition of STAT1 in human MDA-MB-231 cells assessed as reduction in CDK2 mRNA level at 5 to 10 uM by RT-PCR analysis; assay type: cell-based
Outline: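 Total RNA was extracted from treated MDA-MB-231 cells and 1 µg reverse-transcribed. qPCR ran 95 °C 5 min, then 40 cycles of 95 °C 10 s, 60 °C 15 s and 72 °C 15 s, followed by a melt curve from 60 to 95 °C.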

MDA-MB-231 [4] = test: Anticancer activity against human MDA-MB-231 cells xenografted in BALB/c nude mouse assessed as reduction in tumor volume at 5 mg/kg, po qd administered for 32 days; assay type: functional; design: scale not given: the % may be the effect or the level left; details: in the assay text read “tumor weight” for “tumor volume”
Mus musculus [5] = test: Toxicity in BALB/c nude mouse xenografted with human MDA-MB-231 cells assessed as spleen damage at 2.5 to 10 mg/kg, po qd administered for 32 days by H&E staining based light microscopy; assay type: organism-based; details: in vivo, 768 h
Outline: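 6-week-old female athymic SPF BALB/c nude mice received 5 x 10^6 MDA-MB-231 cells s.c. in the flank. Oral treatment began once tumors reached about 100 mm3, with 8 mice per group and a saline vehicle control. […] Treatment lasted 32 days. Heart, liver, spleen, lung and kidney were fixed 48 h in 10% neutral-buffered formaldehyde, paraffin-embedded, cut at 5 µm, H&E-stained and examined by light microscopy.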

Mus musculus [6] = test: Toxicity in BALB/c nude mouse xenografted with […] S180 cells assessed as body weight loss at 5 mg/kg, po after 21 days relative to vehicle control; assay type: organism-based; details: in vivo, 504 h
Mus musculus [7] = test: In vivo inhibition of STAT3 in po dosed BALB/c nude mouse xenografted with human MDA-MB-231 assessed as reduction in p-STAT3(Y705) level administered as qd for 32 days by Western blot analysis; assay type: functional, organism-based
Outline: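 Whole-cell lysates from MDA-MB-231 xenograft tumors of mice dosed orally at 2.5, 5 or 10 mg/kg were immunoblotted for P-STAT3(Y705), T-STAT3 and GAPDH.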

[8] = Initial plasma concentration in Sprague-Dawley rat at 1 mg/kg, iv measured after 24 hrs by UPLC analysis; assay type: ADME, organism-based
Outline: (§2)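 Rat plasma sampled from 2 min to 24 h after a single i.v. (1 mg/kg) or p.o. (10 mg/kg) dose. Parameters were derived from the concentration-time profiles. The bioanalytical method was validated to FDA guidelines for selectivity, linearity, LLOQ, accuracy, precision, recovery, matrix effect and stability.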

[9] = Apparent volume of distribution in Sprague-Dawley rat plasma at 1 mg/kg, iv measured after 24 hrs by UPLC analysis; assay type: ADME, organism-based; details: read-out: Vz; outline: as §2
Rattus norvegicus [10] = test: AUMC (0 to infinity) in Sprague-Dawley rat plasma at 1 mg/kg, iv measured after 24 hrs by UPLC analysis; assay type: ADME, organism-based; details: in vivo; outline: as §2
[11] = MRT (0 to infinity) in Sprague-Dawley rat plasma at 1 mg/kg, iv measured after 24 hrs by UPLC analysis; assay type: ADME, organism-based; outline: as §2
[12] = Oral bioavailability in Sprague-Dawley rat at 10 mg/kg measured after 24 hrs by UPLC analysis; assay type: ADME, organism-based; details: in vivo
Rattus norvegicus [13] = test: AUMC (0 to infinity) in Sprague-Dawley rat plasma at 10 mg/kg, po measured after 24 hrs by UPLC analysis; assay type: ADME, organism-based; details: in vivo; outline: as §2
[14] = MRT (0 to t) in Sprague-Dawley rat plasma at 10 mg/kg, po measured after 24 hrs by UPLC analysis; assay type: ADME, organism-based; outline: as §2
[15] = MRT (0 to infinity) in Sprague-Dawley rat plasma at 10 mg/kg, po measured after 24 hrs by UPLC analysis; assay type: ADME, organism-based; outline: as §2
[16] = target: T2, Signal transducer and activator of transcription 3 (Homo sapiens, UniProt P40763); details: 2.5 to 5 uM
T2 sequence (P40763 whole entry): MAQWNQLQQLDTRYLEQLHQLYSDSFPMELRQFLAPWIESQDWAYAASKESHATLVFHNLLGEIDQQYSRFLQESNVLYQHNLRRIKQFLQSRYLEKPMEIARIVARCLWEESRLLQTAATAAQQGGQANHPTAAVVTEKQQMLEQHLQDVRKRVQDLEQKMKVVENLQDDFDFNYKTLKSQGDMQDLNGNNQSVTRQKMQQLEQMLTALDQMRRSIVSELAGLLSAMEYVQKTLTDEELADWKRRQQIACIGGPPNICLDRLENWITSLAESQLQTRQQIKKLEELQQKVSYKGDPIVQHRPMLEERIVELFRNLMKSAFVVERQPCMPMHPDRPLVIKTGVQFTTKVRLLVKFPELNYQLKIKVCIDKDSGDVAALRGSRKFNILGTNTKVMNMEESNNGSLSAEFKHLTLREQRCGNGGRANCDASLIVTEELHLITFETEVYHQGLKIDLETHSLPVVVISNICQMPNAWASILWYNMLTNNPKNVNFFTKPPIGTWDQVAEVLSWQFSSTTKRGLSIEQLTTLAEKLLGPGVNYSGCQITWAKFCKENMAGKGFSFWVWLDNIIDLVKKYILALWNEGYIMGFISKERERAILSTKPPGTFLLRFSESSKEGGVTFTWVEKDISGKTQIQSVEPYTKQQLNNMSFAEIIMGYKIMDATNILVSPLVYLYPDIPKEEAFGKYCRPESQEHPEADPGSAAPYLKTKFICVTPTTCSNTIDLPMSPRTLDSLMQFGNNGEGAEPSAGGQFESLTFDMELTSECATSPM

[17] = target: T2, Signal transducer and activator of transcription 3; details: 2.5 to 5 uM; remark: listed apart in the source
CCRF S-180 = test: Antiproliferative activity against mouse S180 cells after 24 hrs by MTT assay; details: CCRF S-180, 24 h

## NS(=O)(=O)c1cccc2c1C(=O)C=C(Nc1ccccc1N1CCNCC1)C2=O
MDA-MB-231 [1]
  IC50: 700 nM
U2OS
  IC50: 1500 nM
[2]
  inhibition: inactive
[3]
  inhibition: inactive
MDA-MB-231 [4]
  Activity: 60%
Mus musculus [5]
  Activity: Non-Toxic
Mus musculus [6]
  Activity: 1.68%
Mus musculus [7]
  inhibition: Dose-dependent effect
[8]
  C0 at 24 h: 382 ng/mL
[9]
  Vd: 4.94 L/kg
Rattus norvegicus [10]
  AUMC: 149 hr2.ng/ml
[11]
  MRT inf: 0.71 h
[12]
  bioavailability: 44.7%
Rattus norvegicus [13]
  AUMC: 2002.1 hr2.ng/ml
[14]
  MRT last at 24 h: 1.87 h
[15]
  MRT inf: 2.25 h
[16]
  inhibition: Active
[17]
  inhibition: Active
CCRF S-180
  IC50: 420 nM
